In ChEMBL document CHEMBL4732162, “Design, synthesis and evaluation of novel ErbB/HDAC multitargeted inhibitors with selectivity in EGFR mutant cell lines” (Eur J Med Chem, 2021):
Active and inactive are the calls of the source. The calls are words filed in the database; no cut-off is given here.

Assays:
FHC = test: Cytotoxicity against human FHC cells assessed as reduction of cell viability incubated for 72 hrs by MTT assay; type: ADME, cell-based
[1] = biological target: T1, Histone deacetylase (Homo sapiens) (UniProt Q13547+O15379+Q9UBN7+Q92769+Q9UQL6+Q8WUI4+Q9BY41+Q96DB2+P56524+Q9UKV0+Q969S8); test: Inhibition of HDAC in human NCI-H1975 cells assessed as increase in histone H3 acetylation at 2.5 uM after 1 to 12 hrs by Western blot analysis; type: cell-based; settings: time lower 1.0 hrs, time upper […]
NCI-H1975 [2] = test: Induction of apoptosis in human NCI-H1975 cells assessed as increase in cleaved-caspase 7 level at 0.5 to 5 uM after 48 hrs by Western blot analysis; type: functional, cell-based; settings: dose 0.5-5 µM
Method in brief: (§1)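 Cells were treated with compound for 48 h and lysed on ice for 30 min in RIPA buffer with protease and phosphatase inhibitors. Lysates were cleared at 14000 g, 4 °C, and protein quantified by BCA. Samples were boiled in loading buffer, run on 10–12% SDS-PAGE and transferred to PVDF. Membranes were blocked 2 h, incubated in primary antibody overnight at 4 °C, then in secondary antibody 2 h at room temperature.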

[3] = biological target: T1, Histone deacetylase (Homo sapiens); test: Inhibition of HDAC in human NCI-H1975 cells assessed as increase in histone H3 acetylation after 48 hrs by Western blot analysis; type: cell-based; settings: dose 0.5-5 µM; method in brief: as §1
NCI-H1975 [4] = test: Down regulation of AKT protein expression in human NCI-H1975 cells at 0.5 to 5 uM after 48 hrs by Western blot analysis; type: functional, cell-based; settings: dose 0.5-5 µM; method in brief: as §1
NCI-H1975 [5] = test: Down regulation of EGFR protein expression in human NCI-H1975 cells at 0.5 to 5 uM after 48 hrs by Western blot analysis; type: functional, cell-based; settings: dose 0.5-5 µM; method in brief: as §1
NCI-H1975 [6] = test: Antiinvasive activity against human NCI-H1975 cells measured after 72 hrs by crystal violet dye-based transwell assay; type: functional, cell-based; settings: dose 0.5-5 µM
Method in brief: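 NCI-H1975 cells, 1 × 10⁴/well, seeded in serum-free medium in the upper chamber of a transwell insert. The lower chamber held 10% FBS medium with compound at the indicated dilutions, for 72 h. Non-invading cells were swabbed off. Cells on the membrane underside were fixed in 10% buffered formalin for 1 h, stained with crystal violet for 1 h, and imaged in three random fields.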

NCI-H1975 [7] = test: Cytotoxicity against human NCI-H1975 cells assessed as inhibition of colony formation incubated for 7 days by crystal violet based colony formation assay; type: functional, cell-based; settings: dose 0.5-5 µM, time 7.0 day
Method in brief: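 NCI-H1975 cells, 1 × 10⁴/well, were seeded in 6-well plates and cultured 12 h. They were then treated with compound for 7 days. Colonies were fixed in 10% buffered formalin for 1 h and stained with crystal violet for 1 h.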

NCI-H1975 [8] = test: Antiproliferative activity against human NCI-H1975 cells incubated for 72 hrs by MTT assay; type: functional, cell-based; settings: NCI-H1975, 72 h
NCI-H1975 [9] = test: Induction of apoptosis in human NCI-H1975 cells assessed as early apoptotic cells at 2.5 uM incubated for 48 hrs by propidium iodide and annexin-V FITC staining based flow cytometry (reference value: 6.67 %); type: functional
NCI-H1975 [10] = test: Induction of apoptosis in human NCI-H1975 cells assessed as viable cells at 2.5 uM incubated for 48 hrs by propidium iodide and annexin-V FITC staining based flow cytometry (Rvb =88.95% ); type: functional; settings: read-out: Activity
cells = type: cell-based; settings: BaF3, 72 h
[11] = biological target: T2, Epidermal growth factor receptor (Homo sapiens, UniProt P00533); test: Inhibition of EGFR in human NCI-H1975 cells assessed as reduction in EGFR phosphorylation at Tyr-1068 residues after 48 hrs by Western blot analysis; type: cell-based; settings: dose 0.5-5 µM; method in brief: as §1
T2 sequence (P00533 whole entry): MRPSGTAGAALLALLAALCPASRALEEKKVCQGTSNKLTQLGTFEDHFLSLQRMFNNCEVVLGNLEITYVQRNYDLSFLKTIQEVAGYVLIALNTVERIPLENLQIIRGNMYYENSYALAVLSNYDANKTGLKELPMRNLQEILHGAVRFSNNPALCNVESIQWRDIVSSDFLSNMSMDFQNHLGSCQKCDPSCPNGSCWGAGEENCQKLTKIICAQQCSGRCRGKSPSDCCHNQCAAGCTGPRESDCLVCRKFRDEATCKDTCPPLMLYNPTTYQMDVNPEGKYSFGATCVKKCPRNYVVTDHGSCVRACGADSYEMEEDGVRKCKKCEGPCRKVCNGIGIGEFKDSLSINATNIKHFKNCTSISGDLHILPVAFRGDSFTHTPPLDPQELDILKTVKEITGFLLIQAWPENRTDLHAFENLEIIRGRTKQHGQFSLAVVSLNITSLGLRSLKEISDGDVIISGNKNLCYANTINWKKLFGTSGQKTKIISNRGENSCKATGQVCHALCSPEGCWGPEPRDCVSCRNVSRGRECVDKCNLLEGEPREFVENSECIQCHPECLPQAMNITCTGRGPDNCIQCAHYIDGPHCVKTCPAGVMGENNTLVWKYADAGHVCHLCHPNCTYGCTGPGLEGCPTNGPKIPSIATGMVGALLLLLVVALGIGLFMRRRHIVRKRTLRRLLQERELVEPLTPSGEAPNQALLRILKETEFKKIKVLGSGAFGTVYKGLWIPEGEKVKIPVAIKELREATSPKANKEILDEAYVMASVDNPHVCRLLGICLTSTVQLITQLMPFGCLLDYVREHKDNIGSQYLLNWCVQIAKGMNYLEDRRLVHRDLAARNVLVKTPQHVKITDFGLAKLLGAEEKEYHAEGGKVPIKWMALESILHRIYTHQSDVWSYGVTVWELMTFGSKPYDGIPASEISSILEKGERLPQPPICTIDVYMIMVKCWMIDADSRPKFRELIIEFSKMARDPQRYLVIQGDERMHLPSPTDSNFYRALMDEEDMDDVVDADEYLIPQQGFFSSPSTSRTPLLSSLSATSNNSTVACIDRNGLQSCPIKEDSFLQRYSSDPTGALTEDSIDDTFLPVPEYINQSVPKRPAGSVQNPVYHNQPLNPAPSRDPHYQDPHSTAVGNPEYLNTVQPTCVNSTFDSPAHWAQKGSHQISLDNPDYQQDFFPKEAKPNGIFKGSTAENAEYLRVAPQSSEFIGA

A549 = test: Antiproliferative activity against human A549 cells incubated for 72 hrs by MTT assay; type: functional, cell-based; settings: A549, 72 h
NCI-H1975 [12] = test: Induction of apoptosis in human NCI-H1975 cells assessed as early apoptotic cells at 5 uM incubated for 48 hrs by propidium iodide and annexin-V FITC staining based flow cytometry (reference value: 6.67 %); type: functional
SK-BR-3 = test: Antiproliferation activity against human SK-BR-3 cells incubated for 72 hrs by MTT assay; type: functional, cell-based; settings: SK-BR-3, 72 h
Method in brief: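 MTT assay. About 0.5–1 × 10⁴ cells/well were pre-incubated 12 h at 37 °C in 5% CO₂, then exposed to a concentration series of compound for 72 h. Formazan was dissolved in DMSO and absorbance read at 490 nm. Three wells per condition, three independent experiments. IC50 is the mean ± SD from the dose-response curves.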

[13] = biological target: Epidermal growth factor receptor (Homo sapiens, UniProt P00533, L858R); test: Inhibition of EGFR L858R (unknown origin) by mobility shift assay
Epidermal growth factor receptor (Homo sapiens, UniProt P00533, L858R), sequence (P00533 25-1210 L858R limits assumed): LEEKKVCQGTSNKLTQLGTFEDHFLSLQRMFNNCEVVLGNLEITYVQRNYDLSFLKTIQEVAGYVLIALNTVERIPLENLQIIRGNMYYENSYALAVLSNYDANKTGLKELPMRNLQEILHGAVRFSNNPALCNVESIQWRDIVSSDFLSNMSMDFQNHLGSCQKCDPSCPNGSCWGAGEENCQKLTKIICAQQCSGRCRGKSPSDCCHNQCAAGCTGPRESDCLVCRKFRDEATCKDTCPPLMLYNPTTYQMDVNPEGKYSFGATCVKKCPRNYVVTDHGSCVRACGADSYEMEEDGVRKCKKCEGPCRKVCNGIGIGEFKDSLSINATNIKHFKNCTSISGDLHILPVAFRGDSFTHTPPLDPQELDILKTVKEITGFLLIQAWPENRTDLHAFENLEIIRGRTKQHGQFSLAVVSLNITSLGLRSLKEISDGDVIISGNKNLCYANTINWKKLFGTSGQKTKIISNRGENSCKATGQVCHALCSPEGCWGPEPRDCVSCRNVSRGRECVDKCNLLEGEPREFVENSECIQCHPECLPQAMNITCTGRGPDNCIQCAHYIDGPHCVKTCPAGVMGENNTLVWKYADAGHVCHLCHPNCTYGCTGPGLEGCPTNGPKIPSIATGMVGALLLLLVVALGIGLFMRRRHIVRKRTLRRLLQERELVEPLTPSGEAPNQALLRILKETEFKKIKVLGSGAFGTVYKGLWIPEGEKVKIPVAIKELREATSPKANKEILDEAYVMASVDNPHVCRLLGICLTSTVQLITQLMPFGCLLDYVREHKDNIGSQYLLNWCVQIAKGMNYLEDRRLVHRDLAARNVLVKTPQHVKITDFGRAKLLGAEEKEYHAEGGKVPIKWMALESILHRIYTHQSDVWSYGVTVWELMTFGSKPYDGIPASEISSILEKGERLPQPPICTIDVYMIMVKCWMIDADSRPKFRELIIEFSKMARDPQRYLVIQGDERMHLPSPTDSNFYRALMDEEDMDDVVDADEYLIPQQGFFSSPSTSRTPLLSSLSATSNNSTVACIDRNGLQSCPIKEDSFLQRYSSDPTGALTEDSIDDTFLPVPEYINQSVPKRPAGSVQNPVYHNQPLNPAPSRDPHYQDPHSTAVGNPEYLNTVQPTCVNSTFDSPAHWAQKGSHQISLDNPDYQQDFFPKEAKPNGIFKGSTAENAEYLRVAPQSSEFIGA

NCI-H1975 [14] = test: Induction of apoptosis in human NCI-H1975 cells assessed as increase in cleaved-caspase 8 level at 0.5 to 5 uM after 48 hrs by Western blot analysis; type: functional, cell-based; settings: dose 0.5-5 µM; method in brief: as §1
L02 = test: cytotoxicity against human HL-7702 cells assessed as reduction of cell viability incubated for 72 hrs by MTT assay; type: ADME, cell-based; settings: L02, 72 h
NCI-H1975 [15] = test: Induction of apoptosis in human NCI-H1975 cells assessed as early apoptotic cells at 0.5 uM incubated for 48 hrs by propidium iodide and annexin-V FITC staining based flow cytometry (reference value: 6.67 %); type: functional
[16] = biological target: Receptor tyrosine-protein kinase erbB-2 (Homo sapiens, UniProt P04626); test: Inhibition of HER2 (unknown origin) by mobility shift assay
Receptor tyrosine-protein kinase erbB-2, sequence (P04626 whole entry): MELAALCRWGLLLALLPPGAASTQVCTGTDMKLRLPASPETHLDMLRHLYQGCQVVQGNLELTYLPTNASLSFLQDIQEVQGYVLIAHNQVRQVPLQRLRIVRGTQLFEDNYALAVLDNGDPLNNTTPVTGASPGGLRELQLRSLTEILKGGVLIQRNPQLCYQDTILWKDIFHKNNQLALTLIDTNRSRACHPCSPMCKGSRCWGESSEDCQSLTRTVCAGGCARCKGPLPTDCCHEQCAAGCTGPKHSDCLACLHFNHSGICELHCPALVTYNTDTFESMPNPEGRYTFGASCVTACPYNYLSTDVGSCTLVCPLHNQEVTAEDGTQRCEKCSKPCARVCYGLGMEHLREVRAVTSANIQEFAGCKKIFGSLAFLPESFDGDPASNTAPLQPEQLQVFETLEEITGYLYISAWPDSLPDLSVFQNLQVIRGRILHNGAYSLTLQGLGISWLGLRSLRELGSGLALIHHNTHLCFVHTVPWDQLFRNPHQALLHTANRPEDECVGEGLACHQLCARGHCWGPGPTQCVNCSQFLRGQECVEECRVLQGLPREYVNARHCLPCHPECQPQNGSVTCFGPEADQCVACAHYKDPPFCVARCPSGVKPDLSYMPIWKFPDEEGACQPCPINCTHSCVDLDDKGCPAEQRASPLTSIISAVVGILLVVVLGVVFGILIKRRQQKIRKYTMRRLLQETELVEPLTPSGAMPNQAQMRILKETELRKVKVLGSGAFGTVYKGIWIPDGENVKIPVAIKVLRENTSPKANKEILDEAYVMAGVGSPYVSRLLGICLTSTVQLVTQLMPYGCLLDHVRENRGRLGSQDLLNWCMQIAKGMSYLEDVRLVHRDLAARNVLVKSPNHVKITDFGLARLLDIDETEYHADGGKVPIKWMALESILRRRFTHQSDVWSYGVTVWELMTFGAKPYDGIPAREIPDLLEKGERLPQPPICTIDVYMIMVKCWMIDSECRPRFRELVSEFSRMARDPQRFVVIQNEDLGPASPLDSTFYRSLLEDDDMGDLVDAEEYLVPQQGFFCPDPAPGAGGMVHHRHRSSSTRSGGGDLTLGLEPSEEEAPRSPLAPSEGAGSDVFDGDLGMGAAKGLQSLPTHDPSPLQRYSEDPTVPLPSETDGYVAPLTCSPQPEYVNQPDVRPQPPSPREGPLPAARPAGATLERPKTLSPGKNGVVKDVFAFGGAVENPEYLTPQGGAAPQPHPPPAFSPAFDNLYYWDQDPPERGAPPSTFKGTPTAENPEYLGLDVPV
Method in brief: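 In vitro kinase activity was measured by mobility shift assay, run by a contract provider.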

NCI-H1975 [17] = test: Induction of apoptosis in human NCI-H1975 cells assessed as necrotic cells at 0.5 uM incubated for 48 hrs by propidium iodide and annexin-V FITC staining based flow cytometry (Rvb =0.18% ); type: functional
NCI-H1975 [18] = test: Induction of apoptosis in human NCI-H1975 cells assessed as necrotic cells at 5 uM incubated for 48 hrs by propidium iodide and annexin-V FITC staining based flow cytometry (Rvb =0.18% ); type: functional
NCI-H1975 [19] = test: Induction of apoptosis in human NCI-H1975 cells assessed as increase in cleaved-PARP level at 0.5 to 5 uM after 48 hrs by Western blot analysis; type: functional, cell-based; settings: dose 0.5-5 µM; method in brief: as §1
[20] = Antiproliferative activity against human NCI-H820 cells incubated for 72 hrs by MTT assay; type: functional, cell-based; settings: NCI-H820, 72 h
[21] = biological target: T2, Epidermal growth factor receptor; test: Inhibition of EGFR in human NCI-H1975 cells assessed as reduction in AKT phosphorylation at S473 residues at 0.5 to 5 uM after 48 hrs by Western blot analysis; type: cell-based; settings: dose 0.5-5 µM; method in brief: as §1
Histone deacetylase 1 = Histone deacetylase 1 (Homo sapiens, UniProt Q13547); test: Inhibition of HDAC1 (unknown origin)
Histone deacetylase 1, sequence (Q13547 whole entry): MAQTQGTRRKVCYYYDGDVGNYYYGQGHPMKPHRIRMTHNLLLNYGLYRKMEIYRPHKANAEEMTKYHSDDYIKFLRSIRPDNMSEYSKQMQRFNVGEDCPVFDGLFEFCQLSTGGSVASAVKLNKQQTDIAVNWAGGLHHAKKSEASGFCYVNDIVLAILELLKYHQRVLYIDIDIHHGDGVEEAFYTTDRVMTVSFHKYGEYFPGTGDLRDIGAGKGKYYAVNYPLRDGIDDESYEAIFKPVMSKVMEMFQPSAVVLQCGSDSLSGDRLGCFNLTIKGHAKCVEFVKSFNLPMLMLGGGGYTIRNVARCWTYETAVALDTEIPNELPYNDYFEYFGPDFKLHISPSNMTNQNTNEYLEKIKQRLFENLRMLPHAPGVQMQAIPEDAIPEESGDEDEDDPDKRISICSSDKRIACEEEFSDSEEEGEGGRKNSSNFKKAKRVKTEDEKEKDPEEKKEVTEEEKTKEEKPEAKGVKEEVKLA

[22] = biological target: T2, Epidermal growth factor receptor; test: Inhibition of EGFR in human A431 cells assessed as reduction in EGFR phosphorylation at Tyr-1173 residues at 0.5 to 5 uM after 48 hrs by Western blot analysis; type: cell-based; settings: A-431, dose 0.5-5 µM; method in brief: as §1
NCI-H838 = test: Antiproliferation activity against human NCI-H838 cells incubated for 72 hrs by MTT assay; type: functional, cell-based; settings: NCI-H838, 72 h
[23] = biological target: T2, Epidermal growth factor receptor; test: Inhibition of EGFR in human A431 cells assessed as reduction in EGFR phosphorylation at Tyr-1068 residues at 0.5 to 5 uM after 48 hrs by Western blot analysis; type: cell-based; settings: A-431, dose 0.5-5 µM; method in brief: as §1

inhibition [1]: Active
inhibition [3]: Dose-dependent effect
IC50 (NCI-H1975 [8]): 1820 nM
IC50 (cells): 7610 nM
inhibition [11]: Dose-dependent effect
IC50 (A549): > 50000 nM
IC50 (SK-BR-3): 30800 nM
IC50 [13]: 1.1 nM
IC50 [16]: 5.7 nM
inhibition [21]: Active
IC50 (Histone deacetylase 1): 75 nM
inhibition [22]: Active
IC50 (NCI-H838): > 50000 nM
inhibition [23]: Active
Compound: C=CC(=O)Nc1cc2c(Nc3ccc(F)c(Cl)c3)ncnc2cc1OCc1cn(CCCC(=O)NO)nn1
IC50 (FHC): > 25000 nM
Activity (NCI-H1975 [2]): Active
Activity (NCI-H1975 [4]): Active
Activity (NCI-H1975 [5]): Active
Activity (NCI-H1975 [6]): Dose-dependent effect
inhibition (NCI-H1975 [7]): Dose-dependent effect
Activity (NCI-H1975 [9]): 31.38%
viability at 2.5 µM (NCI-H1975 [10]): 54%
Activity (NCI-H1975 [12]): 35.22%
Activity (NCI-H1975 [14]): Active
IC50 (L02): > 25000 nM
Activity (NCI-H1975 [15]): 24.28%
Activity (NCI-H1975 [17]): 0.08%
Activity (NCI-H1975 [18]): 0.57%
Activity (NCI-H1975 [19]): Active
IC50 [20]: 1750 nM
